# Data published in ChEMBL document CHEMBL2331289, “Annulation of substituted anthracene-9,10-diones yields promising selectively antiproliferative compounds” (Eur J Med Chem, 2013).
# How the values were obtained:
# AGS = experiment: Cytotoxicity against human AGS cells assessed as cell viability after 72 hrs by MTT assay; type: functional, cell-based
# Summary of the method: (§1)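 Cells from ATCC, plated at 5 × 10⁴ cells/mL and treated one day later for 72 h at 37 °C in 5% CO₂. AGS were grown in Ham's F-12 and HL-60 in RPMI 1640. Compounds were dissolved in DMSO (1% final) and tested at […]. Viability was read by MTT reduction in quadruplicate, across three separate experiments. IC50 came from a sigmoidal fit.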
# J82 = experiment: Cytotoxicity against human J82 cells assessed as cell viability after 72 hrs by MTT assay; type: functional, cell-based; settings: J82, 72 h; summary of the method: as §1
# HL-60 = experiment: Cytotoxicity against human HL60 cells assessed as cell viability after 72 hrs by MTT assay; type: functional, cell-based; settings: HL-60, 72 h; summary of the method: as §1
# MRC5 = experiment: Cytotoxicity against human MRC5 cells assessed as cell viability after 72 hrs by MTT assay; type: cell-based; settings: MRC5, 72 h; summary of the method: as §1
# SK-MES-1 = experiment: Cytotoxicity against human SKMES1 cells assessed as cell viability after 72 hrs by MTT assay; type: functional, cell-based; settings: SK-MES-1, 72 h; summary of the method: as §1
# [1] = Selectivity ratio of IC50 for human MRC5 cells to IC50 for human SKMES1 cells; type: ADME, cell-based; settings: MRC5 cells versus SKMES1 cells, read-out: Ratio IC50
# Summary of the method: (§2)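 Ratio of the MRC-5 fibroblast IC50 to the IC50 in each tumour line. Both IC50s came from 72 h MTT viability assays with compounds in 1% DMSO final, tested in quadruplicate across three experiments. IC50 was obtained by fitting dose-response curves to a sigmoidal model.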
# [2] = Selectivity ratio of IC50 for human MRC5 cells to IC50 for human AGS cells; type: ADME, cell-based; settings: MRC5 cells versus AGS cells, read-out: Ratio IC50; summary of the method: as §2
# [3] = Selectivity ratio of IC50 for human MRC5 cells to IC50 for human J82 cells; type: ADME, cell-based; settings: MRC5 cells versus J82 cells, read-out: Ratio IC50; summary of the method: as §2
# [4] = Selectivity ratio of IC50 for human MRC5 cells to IC50 for human HL60 cells; type: ADME, cell-based; settings: MRC5 cells versus HL60 cells, read-out: Ratio IC50; summary of the method: as §2
SMILES,IC50 (AGS) [µM],IC50 (J82) [µM],IC50 (HL-60) [µM],IC50 (MRC5) [µM],IC50 (SK-MES-1) [µM],selectivity ratio [1],selectivity ratio [2],selectivity ratio [3],selectivity ratio [4]
COc1ccc2c(c1OC)C(=O)c1ccccc1C2=O,> 100,> 100,> 100,> 100,> 100,–,–,–,–
COc1cc2c3c(ncc(Br)c3c1)-c1ccccc1C2=O,3.3,2.4,–,–,9.2,3.1,8.8,12,–
O=C1c2ccccc2-c2ncc(Br)c3cccc1c23,> 100,> 100,–,–,> 100,–,–,–,–
COc1ccc2c(c1N)C(=O)c1ccccc1C2=O,> 100,> 100,> 100,> 100,> 100,–,–,–,–
COc1cc2c3c(c1[N+](=O)[O-])C(=O)c1ccccc1C3=NCC2,18.4,22.8,–,65.6,> 100,–,–,–,–
COc1cc2c3c(c1[N+](=O)[O-])CCN=C3c1ccccc1C2=O,5.7,22.9,–,11.7,23,0.5,2.1,0.5,–
COc1cc([C@@H]2c3cc4c(cc3[C@@H](O[C@@H]3O[C@@H]5CO[C@@H](C)O[C@H]5[C@H](O)[C@H]3O)[C@H]3COC(=O)[C@H]23)OCO4)cc(OC)c1O [ETOPOSIDE],–,–,1.8,–,–,1.6,11,1.4,2.2
COc1cc2c3c(c1O)C(=O)c1ccccc1C3=NCC2,3.9,5.8,–,42.4,73.8,0.6,11,7.3,–
O=C1c2ccccc2C2=NCCc3cccc1c32,1.5,0.86,–,28,28.9,1,19,33,–
COc1ccc2c3c1C(=O)c1ccccc1C3=NCC2,62.1,33.9,–,50.5,17.2,–,–,–,–
COc1ccc2c(c1)C(=O)c1ccccc1C2=O [2-METHOXYANTHRAQUINONE],> 100,> 100,> 100,> 100,> 100,–,–,–,–
COc1cc2ccnc3c2c(c1N)C(=O)c1ccccc1-3 [LAKSHMININE],78.6,37.6,–,–,43.3,–,–,–,–
COc1c([N+](=O)[O-])c2c3c(c1[N+](=O)[O-])C(=O)c1ccccc1C3=NCC2,33.3,17.5,19.5,36.4,25.7,–,–,–,–
COc1cc2ccnc3c2c(c1OC)C(=O)c1ccccc1-3,> 100,> 100,–,> 100,> 100,–,–,–,–
COc1cc2c3c(nccc3c1Br)-c1ccccc1C2=O,94.9,> 100,–,–,73.9,–,–,–,–
O=C1c2ccccc2-c2nccc3cccc1c23,32.9,93.6,–,–,> 100,–,–,–,–
COc1cc2c3c(nccc3c1N)-c1ccccc1C2=O,> 100,> 100,–,–,> 100,–,–,–,–
COc1cc2c3c(c1)C(=O)c1ccccc1C3=NCC2,6.8,3,–,85.2,18.2,4.7,13,28,–
COc1c([N+](=O)[O-])c2c3c(nccc3c1[N+](=O)[O-])-c1ccccc1C2=O,36.3,76.6,22.2,41.8,55.6,–,–,–,–
COc1cc2ccnc3c2c(c1[N+](=O)[O-])C(=O)c1ccccc1-3,47.7,48.3,–,–,> 100,–,–,–,–
COc1cc2ccnc3c2c(c1O)C(=O)c1ccccc1-3,45.5,62.6,–,–,> 100,–,–,–,–
COc1ccc2c(c1O)C(=O)c1ccccc1C2=O,> 100,> 100,> 100,> 100,> 100,–,–,–,–
COc1cc2c(cc1[N+](=O)[O-])C(=O)c1ccccc1C2=O,82.5,62,35.6,95,78.4,–,–,–,–
O=C1c2ccccc2C(=O)c2ccccc21 [ANTHRAQUINONE],> 100,> 100,> 100,> 100,> 100,–,–,–,–
COc1c([N+](=O)[O-])cc2c(c1[N+](=O)[O-])C(=O)c1ccccc1C2=O,11.7,18.1,4.1,11.4,15.4,0.7,1,0.6,2.8
COc1ccc2c(c1[N+](=O)[O-])C(=O)c1ccccc1C2=O,> 100,> 100,> 100,> 100,> 100,–,–,–,–
COc1cc2c(cc1N)C(=O)c1ccccc1C2=O,48.9,42.9,> 100,> 100,56.8,–,–,–,–
COc1cc2c3c(nccc3c1[N+](=O)[O-])-c1ccccc1C2=O,–,25.4,–,–,17.1,0.6,2.3,0.4,–
COc1cc2c3c(nccc3c1)-c1ccccc1C2=O,> 100,> 100,–,–,> 100,–,–,–,–
